Test results published in ChEMBL document CHEMBL1157378, “Role for cell density in antifungal drug resistance in Candida albicans biofilms” (2007).
Values after ≈ are worked out from the molar mass of the structure shown. Active and inactive are the calls of the source. The calls are words filed in the database; no cut-off is given here.

How the values were obtained:
Candida albicans [1] = experiment: Antimicrobial activity against Chk1 deficient Candida albicans CHK21 at planktonic cell density of 10^8 cells/ml after 48 hrs by XTT assay; type: functional; conditions: CHK21, 48 h
Outline: (§1)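 YNB-grown yeast (50 mM glucose, room temperature, shaken, to ~2 x 10^8 cells/ml) washed into MOPS-buffered RPMI 1640 with L-glutamine and set to the stated density. Exposed to twofold serial drug dilutions (1,024 to 0.0313 µg/ml) at 37°C, 48 h (caspofungin 24 h), with drug-free controls. Read-out: XTT (0.5 g/liter) plus 1 µM menadione, formazan at 490 nm.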

Candida albicans [2] = experiment: Antimicrobial activity against Chk1 deficient Candida albicans CHK21 dissociated biofilms at cell density of 10^3 cells/ml after 48 hrs by XTT assay; type: functional; conditions: CHK21, 48 h
Outline: (§2)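 Polystyrene-well biofilms (48 h, 37°C) washed, then broken up in 100 µl RPMI by scraping and aspiration. Cells used undiluted (about 2 x 10^8 cells/ml equivalent) or adjusted by A600 against a hemacytometer-calibrated yeast standard curve. Drug exposure at 37°C for 48 h (caspofungin 24 h), then XTT/menadione read at 490 nm.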

Candida albicans [3] = experiment: Antimicrobial activity against Chk1 deficient Candida albicans CHK21 dissociated biofilms at cell density of 10^8 cells/ml after 48 hrs by XTT assay; type: functional; conditions: CHK21, 48 h; outline: as §2
Candida albicans [4] = experiment: Antimicrobial activity against Chk1 deficient Candida albicans CHK21 intact biofilms after 48 hrs by XTT assay; type: functional; conditions: CHK21, 48 h
Outline: (§3)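 Biofilm seeded at 1 x 10^6 cells/ml in RPMI in polystyrene microtiter wells and grown 48 h at 37°C in a moist chamber. Washed once and drug added to the same well (twofold dilutions, 1,024 to 0.0313 µg/ml) for 48 h at 37°C (caspofungin 24 h). Read-out: XTT/menadione reduction at 490 nm.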

Candida albicans [5] = experiment: Antimicrobial activity against Candida albicans SC5314 at 512 ug/ml at planktonic cell density of 5 x 10^7 cells/ml after 48 hrs by XTT assay; type: functional; conditions: SC5314, 48 h
Candida albicans [6] = experiment: Antimicrobial activity against Candida albicans SC5314 dissociated biofilms grown on polyvinylchloride catheter surface at cell density of 10^3 cells/ml at 0.25 to 8 ug/ml by XTT assay; type: functional, organism-based
Outline: (§4)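 1-cm discs of denture acrylic, PVC catheter or silicone elastomer-coated latex catheter, ethylene-oxide sterilised. Seeded with 1 ml of 1 x 10^6 cells/ml, adhesion 90 min at 37°C, washed, grown 48 h at 37°C in RPMI. Biofilm scraped off, set to 1 x 10^3 or 1 x 10^8 cells/ml, exposed to fluconazole, read by XTT at 490 nm.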

Candida albicans [7] = experiment: Antimicrobial activity against Candida albicans SC5314 dissociated biofilms grown on polymethylmethacrylate surface at cell density of 10^8 cells/ml at 0.25 to 8 ug/ml by XTT assay; type: functional, organism-based; outline: as §4
Candida albicans [8] = experiment: Antimicrobial activity against Candida albicans SC5314 dissociated biofilms grown on silicone-elastomer coated latex surface at cell density of 10^8 cells/ml at 0.25 to 8 ug/ml by XTT assay; type: functional, organism-based; outline: as §4
Candida albicans [9] = experiment: Antimicrobial activity against Candida albicans FH1 at planktonic cell density of 10^8 cells/ml after 48 hrs by XTT assay; type: functional; conditions: FH1, 48 h; outline: as §1
Candida albicans [10] = experiment: Antimicrobial activity against Candida albicans FH1 dissociated biofilms at cell density of 10^3 cells/ml after 48 hrs by XTT assay; type: functional; conditions: FH1, 48 h; outline: as §2
Candida albicans [11] = experiment: Antimicrobial activity against Candida albicans FH1 dissociated biofilms at cell density of 10^8 cells/ml after 48 hrs by XTT assay; type: functional; conditions: FH1, 48 h; outline: as §2
Candida albicans [12] = experiment: Antimicrobial activity against Candida albicans FH1 intact biofilms after 48 hrs by XTT assay; type: functional; conditions: FH1, 48 h; outline: as §3
Candida albicans [13] = experiment: Antimicrobial activity against fluconazole-resistant Candida albicans FH5 at planktonic cell density of 10^3 cells/ml after 48 hrs by XTT assay; type: functional; conditions: FH5, 48 h; outline: as §1
Candida albicans [14] = experiment: Antimicrobial activity against fluconazole-resistant Candida albicans FH5 at planktonic cell density of 10^8 cells/ml after 48 hrs by XTT assay; type: functional; conditions: FH5, 48 h; outline: as §1
Candida albicans [15] = experiment: Antimicrobial activity against fluconazole-resistant Candida albicans FH5 dissociated biofilms at cell density of 10^8 cells/ml after 48 hrs by XTT assay; type: functional; conditions: FH5, 48 h; outline: as §2
Candida albicans [16] = experiment: Antimicrobial activity against fluconazole-resistant Candida albicans FH5 intact biofilms after 48 hrs by XTT assay; type: functional; conditions: FH5, 48 h; outline: as §3
Candida albicans [17] = experiment: Antimicrobial activity against Cdr1, Cdr2 and Mdr1 deficient Candida albicans DSY1050 at planktonic cell density of 10^3 cells/ml after 48 hrs by XTT assay; type: functional; conditions: DSY1050, 48 h; outline: as §1
Candida albicans [18] = experiment: Antimicrobial activity against Cdr1, Cdr2 and Mdr1 deficient Candida albicans DSY1050 at planktonic cell density of 10^8 cells/ml after 48 hrs by XTT assay; type: functional; conditions: DSY1050, 48 h; outline: as §1
Candida albicans [19] = experiment: Antimicrobial activity against Cdr1, Cdr2 and Mdr1 deficient Candida albicans DSY1050 dissociated biofilms at cell density of 10^3 cells/ml after 48 hrs by XTT assay; type: functional; conditions: DSY1050, 48 h; outline: as §2
Candida albicans [20] = experiment: Antimicrobial activity against Chk1 deficient Candida albicans CHK21 at planktonic cell density of 10^3 cells/ml after 48 hrs by XTT assay; type: functional; conditions: CHK21, 48 h; outline: as §1
Candida albicans [21] = experiment: Antimicrobial activity against Candida albicans SC5314 at planktonic cell density of 10^3 cells/ml after 48 hrs by XTT assay; type: functional; conditions: SC5314, 48 h; outline: as §1
Candida albicans [22] = experiment: Antimicrobial activity against Candida albicans SC5314 dissociated biofilms at cell density of 10^3 cells/ml after 48 hrs by XTT assay; type: functional; conditions: SC5314, 48 h; outline: as §2
Candida albicans [23] = experiment: Antimicrobial activity against Candida albicans GDH2346 at planktonic cell density of 10^3 cells/ml after 48 hrs by XTT assay; type: functional; conditions: GDH2346, 48 h; outline: as §1
Candida albicans [24] = experiment: Antimicrobial activity against Candida albicans GDH2346 at planktonic cell density of 10^8 cells/ml after 48 hrs by XTT assay; type: functional; conditions: GDH2346, 48 h; outline: as §1
Candida albicans [25] = experiment: Antimicrobial activity against Candida albicans GDH2346 dissociated biofilms at cell density of 10^3 cells/ml after 48 hrs by XTT assay; type: functional; conditions: GDH2346, 48 h; outline: as §2
Candida albicans [26] = experiment: Antimicrobial activity against Candida albicans GDH2346 dissociated biofilms at cell density of 10^8 cells/ml after 48 hrs by XTT assay; type: functional; conditions: GDH2346, 48 h; outline: as §2
Candida albicans [27] = experiment: Inhibition of metabolic activity in Candida albicans SC5314 at 32 ug/ml in presence of 2 ug/ml calcineurin pathway inhibitor FK506; type: functional; design: scale not given: the % may be the effect or the level left
Outline: (§5)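 SC5314 fluconazole susceptibility tested with or without FK506. Cell suspension, drug and FK506 volumes set to the final concentrations in 200 µl. Incubation at 37°C for 48 h, then metabolic activity by XTT/menadione at 490 nm.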

Candida albicans [28] = experiment: Inhibition of metabolic activity in Candida albicans SC5314 at 32 ug/ml; type: functional; design: scale not given: the % may be the effect or the level left; outline: as §5
Candida albicans [29] = experiment: Antimicrobial activity against Candida albicans disaggregated biofilms; type: functional
Outline: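 Biofilm grown 48 h at 37°C in RPMI (MOPS-buffered) on polystyrene wells from 1 x 10^6 cells/ml, washed, then dissociated by scraping/aspiration in 100 µl. Used undiluted (about 2 x 10^8 cells/ml) or diluted to about 2 x 10^3 cells/ml. Twofold drug dilutions (1,024 to 0.0313 µg/ml) for 48 h at 37°C (caspofungin 24 h). Read-out is XTT/menadione reduction at 490 nm.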

Work on `OC(Cn1cncn1)(Cn1cncn1)c1ccc(F)cc1F` [FLUCONAZOLE] yielded an MIC80 (Candida albicans [1]) greater than 64 µg/mL, an MIC80 (Candida albicans [2]) of 0.125 µg/mL (≈ 0.408 µM) and an MIC80 (Candida albicans [3]) greater than 64 µg/mL. For the same compound, the MIC80 (Candida albicans [4]) was greater than 64 µg/mL, the inhibition at 512 µg/mL (Candida albicans [5]) was 40% and the Activity (Candida albicans [6]) was “Active”. For the same compound, the Activity (Candida albicans [7]) was “inactive”, the Activity (Candida albicans [8]) was “inactive” and the MIC80 (Candida albicans [9]) was greater than 512 µg/mL. The MIC80 (Candida albicans [10]) was 2 µg/mL (≈ 6.53 µM), the MIC80 (Candida albicans [11]) was greater than 512 µg/mL and the MIC80 (Candida albicans [12]) was greater than 512 µg/mL. It also gave an MIC80 (Candida albicans [13]) of 64 µg/mL (≈ 209 µM), an MIC80 (Candida albicans [14]) greater than 512 µg/mL and an MIC80 (Candida albicans [15]) greater than 512 µg/mL. The MIC80 (Candida albicans [16]) was greater than 512 µg/mL, the MIC80 (Candida albicans [17]) was 0.25 µg/mL (≈ 0.816 µM) and the MIC80 (Candida albicans [18]) was greater than 64 µg/mL. The MIC80 (Candida albicans [19]) was 0.125 µg/mL (≈ 0.408 µM), the MIC80 (Candida albicans [20]) was 0.125 µg/mL (≈ 0.408 µM) and the MIC80 (Candida albicans [21]) was 0.5 µg/mL (≈ 1.63 µM). For the same compound, the MIC80 (Candida albicans [22]) was 0.25 µg/mL (≈ 0.816 µM), the MIC80 (Candida albicans [23]) was 2 µg/mL (≈ 6.53 µM) and the MIC80 (Candida albicans [24]) was greater than 512 µg/mL. It also gave an MIC80 (Candida albicans [25]) of 0.25 µg/mL (≈ 0.816 µM), an MIC80 (Candida albicans [26]) greater than 64 µg/mL and an Activity (Candida albicans [27]) of 17%. For the same compound, the Activity (Candida albicans [28]) was 15% and the MIC (Candida albicans [29]) was 256 µg/mL (≈ 836 µM).
